The results in this text go back to ChEMBL document CHEMBL4819098, “Novel 1,2,4-triazine-quinoline hybrids: The privileged scaffolds as potent multi-target inhibitors of LPS-induced inflammatory response via dual COX-2 and 15-LOX inhibition” (Eur J Med Chem, 2021).

SMILES strings stand for the structures.

For data set [1], the target named is COX-1 (Prostaglandin G/H synthase 1) (Homo sapiens, UniProt P23219). Nature of the data set: Inhibition of COX-1 in human whole blood assessed as reduction in thromboxane B2 production at 10 uM measured after 1 hr by EIA. It is filed as tissue-based.
Data set [2] in a line: Inhibition of soybean 15-LOX using linolenic acid as substrate by spectrophotometric analysis. Further details: species or system Glycine max.
Data set [3] deals with T1, Prostaglandin G/H synthase 2 (Homo sapiens) (UniProt P35354).
T1 sequence (whole entry): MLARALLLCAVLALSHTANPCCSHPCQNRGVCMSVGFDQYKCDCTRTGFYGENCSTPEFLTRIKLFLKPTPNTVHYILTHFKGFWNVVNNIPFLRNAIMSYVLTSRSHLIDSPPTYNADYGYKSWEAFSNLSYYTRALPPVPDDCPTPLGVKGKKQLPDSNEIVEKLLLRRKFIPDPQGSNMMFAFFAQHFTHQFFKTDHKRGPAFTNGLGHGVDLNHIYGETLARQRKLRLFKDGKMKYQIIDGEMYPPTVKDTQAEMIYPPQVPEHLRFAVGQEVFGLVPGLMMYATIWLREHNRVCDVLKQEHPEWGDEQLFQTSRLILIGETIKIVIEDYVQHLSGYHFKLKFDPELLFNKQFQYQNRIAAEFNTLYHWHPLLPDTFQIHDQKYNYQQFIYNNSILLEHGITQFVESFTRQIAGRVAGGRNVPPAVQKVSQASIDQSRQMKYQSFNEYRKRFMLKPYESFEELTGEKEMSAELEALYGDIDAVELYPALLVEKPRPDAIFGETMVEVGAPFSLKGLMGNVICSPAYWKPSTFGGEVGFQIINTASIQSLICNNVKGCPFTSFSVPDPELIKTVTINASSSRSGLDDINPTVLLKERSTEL
Nature of the data set: Inhibition of COX-2 in human whole blood assessed as reduction in PGE2 production at 10 uM measured after 24 hrs by EIA. It is filed as tissue-based.

For data set [4], the system named is RAW264.7. Nature of the data set: Potency index, ratio of diclofenac sodium IC50 to test compound IC50 for inhibition of LPS-induced TNFalpha production in mouse RAW264.7 cells preincubated for 2 hrs followed by LPS stimulation and measured after 20 hrs by ELISA. It is filed as functional. The following applies: time 22 hrs.
The target in data set [5] is T1, Prostaglandin G/H synthase 2 (Homo sapiens). As to the kind of experiment: Potency index, ratio of diclofenac sodium IC50 to test compound IC50 for human recombinant COX-2 using arachidonic acid as substrate preincubated with enzyme for 5 mins followed by substrate addition by colorimetric analysis.
For data set [6], the system named is RAW264.7. As to the kind of experiment: Inhibition of LPS-induced 15(S)-HETE production in mouse RAW264.7 cells preincubated for 2 hrs followed by LPS stimulation and measured after 20 hrs by ELISA. It is filed as functional, cell-based. A general note: An ELISA detects its analyte on a solid surface through an enzyme-linked reagent.
Data set [7] deals with RAW264.7. Nature of the data set: Cytotoxicity against mouse RAW264.7 cells assessed as reduction in cell viability by MTS assay. It is filed as cell-based. The method in brief:
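RAW 264.7 macrophage viability at the tested concentrations measured by MTS assay.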
On the technique in general: Formazan colour is commonly taken as a measure of viable cells.

Data set [8] has as its system RAW264.7. Nature of the data set: Inhibition of LPS-induced IL-6 production in mouse RAW264.7 cells preincubated for 2 hrs followed by LPS stimulation and measured after 20 hrs by ELISA. It is filed as functional, cell-based.
The subject of data set [9] is RAW264.7. Nature of the data set: Potency index, ratio of celecoxib IC50 to test compound IC50 for inhibition of LPS-induced TNFalpha production in mouse RAW264.7 cells preincubated for 2 hrs followed by LPS stimulation and measured after 20 hrs by ELISA. It is filed as functional. Conditions: time 22 hrs.
Data set [10] deals with RAW264.7. Nature of the data set: Potency index, ratio of diclofenac sodium IC50 to test compound IC50 for inhibition of LPS-induced IL-6 production in mouse RAW264.7 cells preincubated for 2 hrs followed by LPS stimulation and measured after 20 hrs by ELISA. Conditions: time 22 hrs. It is filed as functional.
In data set [11] the target is T2, Prostaglandin G/H synthase 1 (Ovis aries, UniProt P05979).
T2 sequence (P05979 whole entry): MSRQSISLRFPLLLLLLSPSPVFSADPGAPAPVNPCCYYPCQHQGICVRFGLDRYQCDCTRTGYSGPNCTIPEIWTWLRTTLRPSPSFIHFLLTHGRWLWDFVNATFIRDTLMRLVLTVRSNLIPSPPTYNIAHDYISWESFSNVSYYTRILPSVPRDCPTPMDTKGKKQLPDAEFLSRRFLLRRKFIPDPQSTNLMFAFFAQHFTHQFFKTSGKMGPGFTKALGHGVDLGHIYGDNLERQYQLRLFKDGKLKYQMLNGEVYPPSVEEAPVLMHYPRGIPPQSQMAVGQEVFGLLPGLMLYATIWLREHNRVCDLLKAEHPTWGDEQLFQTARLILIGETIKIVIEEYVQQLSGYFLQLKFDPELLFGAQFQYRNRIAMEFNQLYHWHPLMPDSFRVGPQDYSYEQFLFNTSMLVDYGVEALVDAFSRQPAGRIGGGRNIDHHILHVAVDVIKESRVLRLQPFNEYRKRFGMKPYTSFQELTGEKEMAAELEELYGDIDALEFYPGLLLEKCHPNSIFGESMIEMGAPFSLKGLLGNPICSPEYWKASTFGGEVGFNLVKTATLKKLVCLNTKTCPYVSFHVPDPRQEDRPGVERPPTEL
As to the kind of experiment: Inhibition of ovine COX-1 using arachidonic acid as substrate preincubated with enzyme for 5 mins followed by substrate addition by colorimetric analysis.

A short description of data set [12]: Selectivity index, ratio of IC50 for ovine COX-1 to IC50 for human recombinant COX-2. The method in brief: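 Enzyme kit assay with ovine COX-1 and human recombinant COX-2. IC50 determined from three replicates. Selectivity index taken as IC50(COX-1)/IC50(COX-2).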
In data set [13] the test system is RAW264.7. Nature of the data set: Potency index, ratio of celecoxib IC50 to test compound IC50 for inhibition of LPS-induced IL-6 production in mouse RAW264.7 cells preincubated for 2 hrs followed by LPS stimulation and measured after 20 hrs by ELISA. It is filed as functional. Conditions: time 22 hrs.
In data set [14] the test system is RAW264.7. Nature of the data set: Inhibition of LPS-induced TNFalpha production in mouse RAW264.7 cells preincubated for 2 hrs followed by LPS stimulation and measured after 20 hrs by ELISA. It is filed as functional, cell-based.
Data set [15] concerns RAW264.7. As to the kind of experiment: Inhibition of LPS-induced NO production in mouse RAW264.7 cells preincubated for 2 hrs followed by LPS stimulation and measured after 20 hrs by DAF-FM based fluorescence analysis. It is filed as functional, cell-based.
Data set [16] has as its target T3, Prostaglandin G/H synthase 2 (Homo sapiens, UniProt P35354).
T3 sequence (P35354 whole entry): T1 sequence (whole entry)
Nature of the data set: Inhibition of human recombinant COX-2 using arachidonic acid as substrate preincubated with enzyme for 5 mins followed by substrate addition by colorimetric analysis.

Data set [17] is described as follows: Inhibition of soybean 15-LOX using arachidonic acid or linolenic acid as substrate in presence of hydrogen peroxide incubated for 5 mins by colorimetric analysis. Set-up: species or system Glycine max.
Data set [18] concerns RAW264.7. Nature of the data set: Antioxidant activity in mouse RAW264.7 cells assessed as inhibition of LPS-induced intracellular ROS production preincubated for 2 hrs followed by LPS stimulation and measured after 20 hrs by DCFH-DA staining based fluorescence analysis. It is filed as functional, cell-based.
Data set [19] deals with RAW264.7. Nature of the data set: Cytotoxicity against mouse RAW264.7 cells assessed as reduction in cell viability at 50 uM by MTS assay. It is filed as cell-based. Conditions: raw264.7, 50 µM.
In data set [20] the test system is RAW264.7. As to the kind of experiment: Potency index, ratio of celecoxib IC50 to test compound IC50 for inhibition of LPS-induced NO production in mouse RAW264.7 cells preincubated for 2 hrs followed by LPS stimulation and measured after 20 hrs by DAF-FM based fluorescence analysis. It is filed as functional. The following applies: time 22 hrs.
Data set [21] deals with RAW264.7. Nature of the data set: Potency index, ratio of diclofenac sodium IC50 to test compound IC50 for inhibition of LPS-induced NO production in mouse RAW264.7 cells preincubated for 2 hrs followed by LPS stimulation and measured after 20 hrs by DAF-FM based fluorescence analysis. It is filed as functional. Conditions: time 22 hrs.
The target of data set [22] is T2, Prostaglandin G/H synthase 1. As to the kind of experiment: Inhibition of ovine COX-1 by EIA.
The target of data set [23] is T4, Prostaglandin G/H synthase 2 (Ovis aries, UniProt P79208).
T4 sequence (P79208 whole entry): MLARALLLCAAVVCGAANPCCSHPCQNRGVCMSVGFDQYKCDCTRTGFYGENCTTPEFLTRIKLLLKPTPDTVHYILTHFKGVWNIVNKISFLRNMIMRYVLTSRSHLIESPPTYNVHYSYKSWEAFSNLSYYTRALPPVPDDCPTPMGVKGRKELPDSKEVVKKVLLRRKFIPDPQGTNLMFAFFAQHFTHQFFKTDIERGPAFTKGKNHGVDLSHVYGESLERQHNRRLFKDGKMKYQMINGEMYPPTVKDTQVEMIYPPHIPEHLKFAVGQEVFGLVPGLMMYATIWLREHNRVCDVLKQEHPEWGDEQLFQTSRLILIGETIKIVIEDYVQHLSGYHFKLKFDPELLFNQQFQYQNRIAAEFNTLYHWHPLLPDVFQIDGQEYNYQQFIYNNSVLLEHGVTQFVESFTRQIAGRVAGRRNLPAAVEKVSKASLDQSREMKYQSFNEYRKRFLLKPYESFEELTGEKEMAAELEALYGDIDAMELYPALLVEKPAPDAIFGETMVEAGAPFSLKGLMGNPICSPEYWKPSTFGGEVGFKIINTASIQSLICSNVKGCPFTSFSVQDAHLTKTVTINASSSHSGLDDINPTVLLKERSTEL
As to the kind of experiment: Inhibition of ovine COX-2 by EIA.

Data set [24] addresses T2, Prostaglandin G/H synthase 1. Nature of the data set: Inhibition of ovine COX-1 by colorimetric analysis.
The target of data set [25] is T3, Prostaglandin G/H synthase 2. As to the kind of experiment: Inhibition of COX-2 (unknown origin) using arachidonic acid as substrate preincubated with enzyme for 1 min followed by substrate addition by fluorometric analysis.

Chain of COX-1 (Prostaglandin G/H synthase 1) (P23219 whole entry): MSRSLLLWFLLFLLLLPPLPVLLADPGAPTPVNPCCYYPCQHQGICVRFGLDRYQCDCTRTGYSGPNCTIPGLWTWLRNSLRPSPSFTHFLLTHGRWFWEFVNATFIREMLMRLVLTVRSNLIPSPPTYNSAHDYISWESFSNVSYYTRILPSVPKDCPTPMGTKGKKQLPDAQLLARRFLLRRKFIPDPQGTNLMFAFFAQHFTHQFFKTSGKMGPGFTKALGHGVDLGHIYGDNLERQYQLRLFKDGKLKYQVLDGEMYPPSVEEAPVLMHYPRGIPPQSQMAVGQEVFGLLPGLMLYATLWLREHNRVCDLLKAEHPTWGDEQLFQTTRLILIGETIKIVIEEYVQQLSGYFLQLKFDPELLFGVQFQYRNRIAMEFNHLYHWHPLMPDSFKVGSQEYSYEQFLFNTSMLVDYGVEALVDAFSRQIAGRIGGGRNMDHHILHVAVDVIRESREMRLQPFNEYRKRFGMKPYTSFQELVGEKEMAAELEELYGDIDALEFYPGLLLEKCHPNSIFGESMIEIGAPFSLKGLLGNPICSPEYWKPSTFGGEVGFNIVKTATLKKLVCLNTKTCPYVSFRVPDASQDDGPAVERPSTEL

For the compound `COc1ccc(C2=C(c3ccc(OC)cc3)NNC(N/N=C/c3ccc(F)cc3)=N2)cc1`, the inhibition at 1 h, 10 µM in [1] was 69%. Besides, the IC50 in [2] was 124 µM. The inhibition in data set [3] was found to be 72%.
For `COc1cc(Cc2n[nH]c(=S)n(/N=C/c3cc4cccc(C)c4nc3Cl)c2=O)cc(OC)c1OC`, the “Ratio IC50” value in the data set on RAW264.7 [4] worked out at 25; in [5] it was 5.3; in the data set with RAW264.7 [9], 25; in the data set on RAW264.7 [10], 3.2; in data set [12], 51.9; with RAW264.7 [13], 2.8. Besides, the IC50 was determined as 1.46 µM in the data set with RAW264.7 [6]; 3.99 µM in the data set with RAW264.7 [8]; 8.3 µM in data set [11]; 0.4 µM in the data set on RAW264.7 [14]; 25.8 µM in the data set on RAW264.7 [15]; 0.16 µM in [16]. In addition, the IC50 in data set [17] was found to be 1.86 µM. In the data set on RAW264.7 [7], the Activity entry is given as “Non-Toxic”.
As for `COc1cc(Cc2n[nH]c(=S)n(/N=C/c3cc4ccc(OCc5ccccc5)cc4nc3Cl)c2=O)cc(OC)c1OC`, the IC50 worked out at 4.36 µM with RAW264.7 [18]; 2.03 µM with RAW264.7 [6]; 6.11 µM with RAW264.7 [8]; 7.7 µM in data set [11]; 16 µM in the data set on RAW264.7 [14]; 6.76 µM in the data set on RAW264.7 [15]. For the same compound, the results for the IC50 in [16] and in [17] were 0.12 µM and 3.39 µM, respectively. The Activity entry is reported as “Toxic” in the data set with RAW264.7 [19] and “Non-Toxic” in the data set on RAW264.7 [7]. The “Ratio IC50” value in the data set with RAW264.7 [20] is 3; in data set [5], 7; in the data set on RAW264.7 [10] it was 2.1; in data set [12], 64.2; in the data set on RAW264.7 [13] it was 1.8; in the data set on RAW264.7 [21], 6.
Regarding `CCOC(=O)c1cnn(C(=O)c2cc(-c3ccc(Cl)cc3)nc3ccc(OC)cc23)c1N`, the IC50 is greater than 50 µM in [22] and 0.26 µM in data set [23].
In data set [24], `COc1ccc(/C=C2\N=C(c3cccnc3)N(c3ccccc3)NC2=O)cc1` registered an IC50 of 0.1 µM.
In data set [25], `COc1ccc2ccc(F)c(CC(=O)N/N=C/c3ccc(C(F)(F)F)cc3)c2n1` showed an IC50 of 0.13 µM.

As a reminder, the inhibition is the share of the control response that was lost under treatment. As a reminder, the IC50 is the concentration that gives 50% inhibition.
